Reference: ChEMBL document CHEMBL1122917, “Vinblastin-23-oyl amino acid derivatives: chemistry, physicochemical data, toxicity, and antitumor activities against P388 and L1210 leukemias” (J Med Chem, 1985)

Experiments:
Assay type in all cases: functional
[1] = system: Mus musculus; assay: Percent increase in life span at dose 10 mg/kg/day in 10 mice implanted with P388 leukemia cell line
Procedure, shortened: (§1)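 Female DBA2 mice inoculated iv on day 0 with 10^4 P388 cells; single iv treatment on day 1 with drug as sulfate salt in physiological saline. Survival followed; %ILS from all deaths and survivors as (T/C × 100) − 100, maximal MST 30 days; survivors counted on days 30 and 60. Most experiments confirmed three times.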

[2] = system: Mus musculus; assay: Number of survivors on 60th day at dose 12.5 mg/kg/day in 10 mice implanted with P388 leukemia cell line
[3] = system: Mus musculus; assay: Number of survivors on 60th day at dose 14 mg/kg/day in 10 mice implanted with P388 leukemia cell line
[4] = system: Mus musculus; assay: Number of survivors on 60th day at dose 15 mg/kg/day in 10 mice implanted with P388 leukemia cell line
[5] = system: Mus musculus; assay: Number of survivors on 60th day at dose 17.5 mg/kg/day in 9 mice implanted with P388 leukemia cell line
[6] = system: Mus musculus; assay: Percent increase in life span at dose 7 mg/kg/day in 10 mice implanted with P388 leukemia cell line; procedure, shortened: as §1
[7] = system: Mus musculus; assay: Percent increase in life span at dose 12.5 mg/kg/day in 10 mice implanted with P388 leukemia cell line; procedure, shortened: as §1
[8] = system: Mus musculus; assay: Percent increase in life span at dose 14 mg/kg/day in 10 mice implanted with P388 leukemia cell line; procedure, shortened: as §1
[9] = system: Mus musculus; assay: Percent increase in life span at dose 17.5 mg/kg/day in 10 mice implanted with P388 leukemia cell line
[10] = system: Mus musculus; assay: Percent increase in life span at dose 4 mg/kg/day in 10 mice implanted with P388 leukemia cell line; settings: Mus musculus, P388; procedure, shortened: as §1
[11] = system: Mus musculus; assay: Percent increase in life span at dose 5 mg/kg/day in 10 mice implanted with P388 leukemia cell line; procedure, shortened: as §1
[12] = system: Mus musculus; assay: Percent increase in life span of DBA2 mice after inoculation with L1210 leukemia intravenously at a dose of 15 mg/kg per day; settings: route intravenous
[13] = system: Mus musculus; assay: Number of survivors on 60th day at dose 4 mg/kg/day in 10 mice implanted with P388 leukemia cell line
[14] = system: Mus musculus; assay: Number of survivors on 60th day at dose 5 mg/kg/day in 10 mice implanted with P388 leukemia cell line
[15] = system: Mus musculus; assay: Number of survivors of DBA2 mice on 60th day after inoculation with L1210 leukemia cell line intravenously at a dose of 15 mg/kg/day; 0/10; settings: route intravenous
[16] = system: Mus musculus; assay: Number of survivors on 30th day at dose 4 mg/kg/day in 10 mice implanted with P388 leukemia cell line
[17] = system: Mus musculus; assay: Number of survivors on 30th day at dose 5 mg/kg/day in 10 mice implanted with P388 leukemia cell line
[18] = system: Mus musculus; assay: Number of survivors of DBA2 mice on 30th day after inoculation with L1210 leukemia cell line intravenously at a dose of 15 mg/kg/day; 0/10; settings: route intravenous
[19] = system: Mus musculus; assay: Number of survivors on 60th day at dose 10 mg/kg/day in 10 mice implanted with P388 leukemia cell line
[20] = system: Mus musculus; assay: Number of survivors on 30th day at dose 12.5 mg/kg/day in 10 mice implanted with P388 leukemia cell line
[21] = system: Mus musculus; assay: Number of survivors on 30th day at dose 14 mg/kg/day in 10 mice implanted with P388 leukemia cell line
[22] = system: Mus musculus; assay: Number of survivors on 30th day at dose 17.5 mg/kg/day in 9 mice implanted with P388 leukemia cell line
[23] = system: Mus musculus; assay: Number of survivors on 30th day at dose 10 mg/kg/day in 10 mice implanted with P388 leukemia cell line
[24] = system: Mus musculus; assay: Number of survivors on 60th day at dose 7 mg/kg/day in 10 mice implanted with P388 leukemia cell line; procedure, shortened: as §1
[25] = system: Mus musculus; assay: Number of survivors on 30th day at dose 7 mg/kg/day in 10 mice implanted with P388 leukemia cell line
[26] = system: Mus musculus; assay: Number of survivors on 30th day at dose 15 mg/kg/day in 10 mice implanted with P388 leukemia cell line
[27] = system: Mus musculus; assay: Percent increase in life span at dose 6 mg/kg/day in 10 mice implanted with P388 leukemia cell line; procedure, shortened: as §1
[28] = system: Mus musculus; assay: Percent increase in life span of DBA2 mice after inoculation with L1210 leukemia intravenously at a dose of 9 mg/lg per day
[29] = system: Mus musculus; assay: Number of survivors on 60th day at dose 6 mg/kg/day in 10 mice implanted with P388 leukemia cell line
[30] = system: Mus musculus; assay: Percent increase in life span at dose 8 mg/kg/day in 10 mice implanted with P388 leukemia cell line; procedure, shortened: as §1
[31] = system: Mus musculus; assay: Number of survivors of DBA2 mice on 30th day after inoculation with L1210 leukemia cell line intravenously at a dose of 9 mg/kg/day; 0/10; settings: route intravenous
[32] = system: Mus musculus; assay: Percent increase in life span at dose 11 mg/kg/day in 10 mice implanted with P388 leukemia cell line; procedure, shortened: as §1
[33] = system: Mus musculus; assay: Percent increase in life span of DBA2 mice after inoculation with L1210 leukemia intravenously at a dose of 10 mg/lg per day
[34] = system: Mus musculus; assay: Number of survivors on 60th day at dose 8 mg/kg/day in 10 mice implanted with P388 leukemia cell line; procedure, shortened: as §1
[35] = system: Mus musculus; assay: Number of survivors of DBA2 mice on 60th day after inoculation with L1210 leukemia cell line intravenously at a dose of 10 mg/kg/day; 0/10; settings: route intravenous
[36] = system: Mus musculus; assay: Number of survivors of DBA2 mice on 30th day after inoculation with L1210 leukemia cell line intravenously at a dose of 10 mg/kg/day; 0/10; settings: route intravenous
[37] = system: Mus musculus; assay: Number of survivors on 60th day at dose 11 mg/kg/day in 10 mice implanted with P388 leukemia cell line
[38] = system: Mus musculus; assay: Number of survivors on 30th day at dose 11 mg/kg/day in 10 mice implanted with P388 leukemia cell line
[39] = system: Mus musculus; assay: Number of survivors on 30th day at dose 6 mg/kg/day in 10 mice implanted with P388 leukemia cell line
[40] = system: Mus musculus; assay: Number of survivors of DBA2 mice on 60th day after inoculation with L1210 leukemia cell line intravenously at a dose of 9 mg/kg/day; 0/10; settings: route intravenous
Procedure, shortened: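 Female DBA₂ mice received 10⁴ L1210 cells iv on day 0. Compounds were given iv as sulfate salts in physiological saline, as a single dose on day 1 (mg/kg per day). Groups were 10 mice. Survivors were counted on day 60. Cells were maintained by ip passage in DBA₂ mice.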

[41] = system: Mus musculus; assay: Number of survivors on 30th day at dose 8 mg/kg/day in 10 mice implanted with P388 leukemia cell line
[42] = system: Mus musculus; assay: Number of survivors on 60th day at dose 20 mg/kg/day in 10 mice implanted with P388 leukemia cell line; 0/10
[43] = system: Mus musculus; assay: Percent increase in life span at dose 70 mg/kg/day in 10 mice implanted with P388 leukemia cell line; procedure, shortened: as §1
[44] = system: Mus musculus; assay: Percent increase in life span at dose 20 mg/kg/day in 10 mice implanted with P388 leukemia cell line; procedure, shortened: as §1
[45] = system: Mus musculus; assay: Number of survivors on 60th day at dose 50 mg/kg/day in 10 mice implanted with P388 leukemia cell line; 0/10
[46] = system: Mus musculus; assay: Percent increase in life span at dose 40 mg/kg/day in 10 mice implanted with P388 leukemia cell line; procedure, shortened: as §1
[47] = system: Mus musculus; assay: Percent increase in life span at dose 60 mg/kg/day in 10 mice implanted with P388 leukemia cell line; procedure, shortened: as §1
[48] = system: Mus musculus; assay: Number of survivors on 60th day at dose 40 mg/kg/day in 10 mice implanted with P388 leukemia cell line; 1/10
[49] = system: Mus musculus; assay: Number of survivors on 30th day at dose 20 mg/kg/day in 10 mice implanted with P388 leukemia cell line; 0/10
[50] = system: Mus musculus; assay: Number of survivors on 30th day at dose 40 mg/kg/day in 10 mice implanted with P388 leukemia cell line; 1/10
[51] = system: Mus musculus; assay: Number of survivors on 60th day at dose 60 mg/kg/day in 10 mice implanted with P388 leukemia cell line; 2/10
[52] = system: Mus musculus; assay: Number of survivors on 60th day at dose 70 mg/kg/day in 10 mice implanted with P388 leukemia cell line; procedure, shortened: as §1
[53] = system: Mus musculus; assay: Number of survivors on 30th day at dose 70 mg/kg/day in 10 mice implanted with P388 leukemia cell line; 0/10
[54] = system: Mus musculus; assay: Number of survivors on 30th day at dose 60 mg/kg/day in 10 mice implanted with P388 leukemia cell line; 3/10
[55] = system: Mus musculus; assay: Percent increase in life span at dose 50 mg/kg/day in 10 mice implanted with P388 leukemia cell line; procedure, shortened: as §1
[56] = system: Mus musculus; assay: Number of survivors on 30th day at dose 50 mg/kg/day in 10 mice implanted with P388 leukemia cell line; 1/10

Work on `CCOC(=O)[C@@H](NC(=O)[C@@]1(O)[C@H](O)[C@]2(CC)C=CCN3CC[C@@]4(c5cc([C@@]6(C(=O)OC)C[C@H]7C[N@](CCc8c6[nH]c6ccccc86)C[C@](O)(CC)C7)c(OC)cc5N(C)[C@@]14C)[C@@H]32)C(C)C` yielded an ILS at 10 mg/kg/day [1] of 53.4%, a Survivors [2] of 0 and a Survivors [3] of 0. The Survivors [4] was 2, the Survivors [5] was 0 and the ILS at 7 mg/kg/day [6] was 40%. For the same compound, the ILS at 12.5 mg/kg/day [7] was 82.6%, the ILS at 14 mg/kg/day [8] was 108% and the ILS at 17.5 mg/kg/day [9] was 22.2%. The ILS at 4 mg/kg/day [10] was 13.5%, the ILS at 5 mg/kg/day [11] was 17.2% and the ILS at 15 mg/kg/day [12] was 67%. For the same compound, the Survivors [13] was 1, the Survivors [14] was 0 and the Survivors [15] was 0. The Survivors [16] was 1, the Survivors [17] was 0 and the Survivors [18] was 0. It also gave a Survivors [19] of 0, a Survivors [20] of 2 and a Survivors [21] of 2. The Survivors [22] was 0, the Survivors [23] was 0 and the Survivors [24] was 0. The Survivors [25] was 0 and the Survivors [26] was 3.

With `CCOC(=O)C(CC(C)C)NC(=O)[C@@]1(O)[C@H](O)[C@]2(CC)C=CCN3CC[C@@]4(c5cc([C@@]6(C(=O)OC)C[C@H]7CN(CCc8c6[nH]c6ccccc86)C[C@](O)(CC)C7)c(OC)cc5N(C)[C@@]14C)[C@@H]32` (stereo not given in full) the ILS at 10 mg/kg/day [1] was over 146%, the ILS at 6 mg/kg/day [27] was 26.7% and the ILS [28] was 27%. The Survivors [2] was 1, the Survivors [3] was 0 and the Survivors [29] was 0. It also gave an ILS at 8 mg/kg/day [30] of 46.5%, a Survivors [31] of 0 and an ILS at 11 mg/kg/day [32] of 155%. It also gave an ILS at 12.5 mg/kg/day [7] of over 146%, an ILS at 14 mg/kg/day [8] of 30% and an ILS [33] of 29.4%. It also gave a Survivors [34] of 1, a Survivors [35] of 0 and a Survivors [36] of 0. It also gave a Survivors [19] of 2, a Survivors [37] of 0 and a Survivors [38] of 3. It also gave a Survivors [20] of 6, a Survivors [21] of 2 and a Survivors [23] of 7. It also gave a Survivors [39] of 0, a Survivors [40] of 0 and a Survivors [41] of 2.

Compound `CCOC(=O)[C@H](Cc1ccc(O)cc1)NC(=O)[C@@]1(O)[C@H](O)[C@]2(CC)C=CCN3CC[C@@]4(c5cc([C@@]6(C(=O)OC)C[C@H]7C[N@](CCc8c6[nH]c6ccccc86)C[C@](O)(CC)C7)c(OC)cc5N(C)[C@@]14C)[C@@H]32` has a Survivors [42] of 0, an ILS at 70 mg/kg/day [43] of 49.5% and an ILS at 20 mg/kg/day [44] of 29.9%. For the same compound, the Survivors [45] was 0, the ILS at 40 mg/kg/day [46] was 53.3% and the ILS at 60 mg/kg/day [47] was 49.5%. For the same compound, the Survivors [48] was 1, the Survivors [49] was 0 and the Survivors [50] was 1. For the same compound, the Survivors [51] was 2, the Survivors [52] was 0 and the Survivors [53] was 0. The Survivors [54] was 3, the ILS at 50 mg/kg/day [55] was 49.5% and the Survivors [56] was 1.
